# Laboratory results taken from ChEMBL document CHEMBL3414513, “Synthesis and biological evaluation of betulonic acid derivatives as antitumor agents” (Eur J Med Chem, 2015).
# Activity calls are given as the source filed them. No cut-off for these calls is given here.
# Legend:
# MGC-803 [1] = experiment: Induction of apoptosis in human MGC803 cells assessed as activation of caspase-3 using Ac-[…]-pNA as probe at 2.5 to 10 uM after 12 hrs; assay type: functional, cell-based
# Method in brief: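 MGC-803 cells were treated at 2.5, 5 or 10 µM for 12 h. Cells (1×10^6/mL) were washed in cold PBS, lysed on ice for 25 min and spun at 18000 g for 15 min. Supernatant was mixed with reaction buffer and Ac-[…]-pNA and incubated at 37 °C for 2-3 h in the dark. A405 was read against a lysis/reaction buffer blank.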
# MGC-803 [2] = experiment: Induction of apoptosis in human MGC803 cells assessed as appearance of compact condensed and crescent shaped cells at 5 uM after 12 to 48 hrs by Hoechst 33258 staining-based fluorescence microscopic analysis; assay type: functional, cell-based
# Method in brief: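 MGC-803 cells (5×10^4 cells/mL, 6-well plates) were treated at 5 µmol/L for 12-48 h in fresh medium with 10% FBS. Controls: HCPT 10 µM for 48 h, DMSO. Cells were fixed in 4% paraformaldehyde for 10 min and stained with Hoechst 33258 for 5 min. Fluorescence microscopy used 350 nm excitation and 460 nm emission.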
# A-375 [3] = experiment: Selectivity index, ratio of IC50 for mouse NIH/3T3 cells to IC50 for human A375 cells; assay type: functional
# Method in brief: (§1)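 Index is the IC50 in normal NIH3T3 cells divided by the IC50 in each cancer line. […] HCPT and adriamycin were used as positive controls.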
# MGC-803 [4] = experiment: Selectivity index, ratio of IC50 for mouse NIH/3T3 cells to IC50 for human MGC803 cells; assay type: functional; method in brief: as §1
# Bcap37 [5] = experiment: Cytotoxicity against human Bcap37 cells after 72 hrs by MTT assay; assay type: functional, cell-based
# Method in brief: (§2)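 Cancer lines grown in RPMI 1640 with 10% heat-inactivated FBS, 37 °C, 5% CO2. Cells trypsinized at 80-90% confluence, seeded at 2×10^3/well overnight, then given compounds (DMSO stocks diluted in medium) at various concentrations for 72 h at 37 °C. Controls: 0.1% DMSO negative, adriamycin positive. MTT (5 mg/ml) added for 4 h, formazan dissolved in SDS 12 h, A595 read. IC50 from dose-response curves.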
# MCF7 [6] = experiment: Selectivity index, ratio of IC50 for mouse NIH/3T3 cells to IC50 for human MCF7 cells; assay type: functional; method in brief: as §1
# [7] = Upregulation of Bax expression in human MGC803 cells at 2.5 to 10 uM after 12 hrs by Western blot analysis; assay type: functional, cell-based; settings: MGC-803
# Method in brief: (§3)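 MGC-803 cells were treated at 2.5, 5 or 10 µM for 12 h, then collected. Western blots were probed with anti-p53 and anti-Bax (1:500 to 1:1000), with β-actin as loading reference.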
# A-375 [8] = experiment: Cytotoxicity against human A375 cells after 72 hrs by MTT assay; assay type: functional, cell-based; method in brief: as §2
# MGC-803 [9] = experiment: Induction of apoptosis in human MGC803 cells at 10 uM by Annexin V-FITC/propidium iodide staining-based flow cytometric analysis; assay type: functional, cell-based; settings: TDE = time-dependent effect
# Method in brief: (§4)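 MGC-803 cells were treated at 10 µM, with 36 h among the time points; HCPT 10 µM served as positive control. Cells at 1×10^6/mL were washed in cold PBS and resuspended in 500 µL binding buffer. Staining used 5 µL Annexin V-FITC plus 5 µL PI for 20 min in the dark, then flow cytometry. Apoptosis ratio is early plus late apoptotic quadrants.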
# MGC-803 [10] = experiment: Induction of apoptosis in human MGC803 cells assessed as apoptosis ratio at 10 uM after 36 hrs by Annexin V-FITC/propidium iodide staining-based flow cytometric analysis; assay type: functional; method in brief: as §4
# Bcap37 [11] = experiment: Selectivity index, ratio of IC50 for mouse NIH/3T3 cells to IC50 for human Bcap37 cells; assay type: functional; method in brief: as §1
# [12] = Upregulation of p53 expression in human MGC803 cells at 2.5 to 10 uM after 12 hrs by Western blot analysis; assay type: functional, cell-based; settings: MGC-803; method in brief: as §3
# MGC-803 [13] = experiment: Induction of apoptosis in human MGC803 cells assessed as necrotic cells at 5 uM after 12 to 48 hrs by acridine orange/ethidium bromide staining-based fluorescence microscopic analysis; assay type: functional, cell-based
# Method in brief: (§5)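 MGC-803 cells at 5×10^4 cells/mL were seeded in 6-well plates. Medium was replaced with fresh medium plus 10% FBS containing compound, 5 µM for 12-48 h. Controls: HCPT 10 µM for 48 h, DMSO. Cells were washed with PBS and the coverslip was inverted onto 20 µL AO/EB stain (100 µg/mL). Fluorescence microscopy scored live, early apoptotic, late apoptotic and necrotic nuclei.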
# MGC-803 [14] = experiment: Induction of apoptosis in human MGC803 cells assessed as activation of caspase-9 using Ac-LEHD-pNA as probe at 2.5 to 10 uM after 12 hrs; assay type: functional, cell-based
# Method in brief: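 MGC-803 cells were treated at 2.5, 5 or 10 µM for 12 h. Cells were lysed on ice for 25 min and spun at 16000 g for 15 min. Supernatant was mixed with reaction buffer and Ac-LEHD-pNA and incubated at 37 °C for 2-3 h in the dark. A405 was read against a buffer blank.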
# MGC-803 [15] = experiment: Induction of apoptosis in human MGC803 cells assessed as DNA fragmentation at 5 uM after 12 to 48 hrs by TUNEL assay; assay type: functional, cell-based
# Method in brief: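 MGC-803 cells (5×10^4 cells/mL, 6-well) were exposed at 5 µM for 12-48 h. Controls: HCPT 10 µM for 48 h, DMSO. Colorimetric TUNEL: fixed in 4% paraformaldehyde 40 min, permeabilized on ice, endogenous peroxidase quenched with 0.3% H2O2/methanol 20 min. Then TdT plus biotin-dUTP 60 min at 37 °C, streptavidin-HRP 30 min, DAB 10 min. Brown precipitate scored by light microscopy.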
# [16] = (§6) Cytotoxicity against human PC3 cells after 72 hrs by MTT assay; assay type: functional, cell-based; settings: PC-3, 72 h
# Method in brief: as §2, with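 “Cells” for “Cancer lines grown in RPMI 1640 with 10% heat-inactivated FBS, 37 °C, 5% CO2. Cells”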
# PC-3 [17] = experiment: as §6; assay type: functional, cell-based
# Method in brief: as §2, with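 “Cells” for “Cancer lines grown in RPMI 1640 with 10% heat-inactivated FBS, 37 °C, 5% CO2. Cells”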
# PC-3 [18] = experiment: Selectivity index, ratio of IC50 for mouse NIH/3T3 cells to IC50 for human PC3 cells; assay type: functional; method in brief: as §1
# MGC-803 [19] = experiment: Induction of apoptosis in human MGC803 cells at 5 uM after 12 to 48 hrs by acridine orange/ethidium bromide staining-based fluorescence microscopic analysis; assay type: functional, cell-based; method in brief: as §5
# MGC-803 [20] = experiment: Cytotoxicity against human MGC803 cells after 72 hrs by MTT assay; assay type: functional, cell-based; method in brief: as §2
# MCF7 [21] = experiment: Cytotoxicity against human MCF7 cells after 72 hrs by MTT assay; assay type: functional, cell-based; method in brief: as §2
structure (smiles),measurement,setting,value
C=C(C)[C@@H]1CC[C@]2(C(=O)OCCCCN3CCCCC3)CC[C@]3(C)[C@H](CC[C@@H]4[C@@]5(C)CCC(=O)C(C)(C)[C@@H]5CC[C@]43C)[C@@H]12,Activity,MGC-803 [1],Active
same,Activity,MGC-803 [2],Active
same,Ratio IC50,A-375 [3],3.41
same,Ratio IC50,MGC-803 [4],7.38
same,Activity,Bcap37 [5],Dose-dependent effect
same,IC50,"Bcap37 [5]; Bcap37, 72 h",4.2 µM
same,Ratio IC50,MCF7 [6],5.11
same,Activity,[7],Active
same,Activity,A-375 [8],Dose-dependent effect
same,IC50,"A-375 [8]; A-375, 72 h",7.8 µM
same,Activity,MGC-803 [9],tde
same,Activity,MGC-803 [10],28.33%
same,Ratio IC50,Bcap37 [11],6.33
same,Activity,[12],Active
same,Activity,MGC-803 [13],inactive
same,Activity,MGC-803 [14],Active
same,Activity,MGC-803 [15],Active
same,IC50,[16],5.6 µM
same,Activity,PC-3 [17],Dose-dependent effect
same,Ratio IC50,PC-3 [18],4.75
same,Activity,MGC-803 [19],Active
same,Activity,MGC-803 [20],Dose-dependent effect
same,IC50,"MGC-803 [20]; MGC-803, 72 h",3.6 µM
same,Activity,MCF7 [21],Dose-dependent effect
same,IC50,"MCF7 [21]; MCF7, 72 h",5.2 µM
